# Compound activity deposited in PubChem BioAssay by Broad Institute.
# CAL PDZ FP-1: untagged CAL PDZ binding inhibitors, primary screen, biochemical, fluorescence polarization, HTS; inhibition, % at 24.9 µM; purified CAL PDZ, TMR-peptide fluorescence polarization, 1 h; Golgi-associated PDZ and coiled-coil motif-containing protein (Homo sapiens), Q9HD26; 300,000 compounds, 0.92% hits;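 active means mean inhibition of at least 30% with at least half of replicates also reaching 30%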;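 further: 0% = DMSO neutral control and 100% = excess unlabeled competitor peptide PRC23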
# CAL PDZ FP-2: CAL PDZ peptide-binding inhibitors, primary screen, biochemical, fluorescence polarization, Cer-tagged CAL PDZ, HTS | Golgi-associated PDZ and coiled-coil motif-containing protein (Homo sapiens), Q9HD26 | purified CAL PDZ, TMR-peptide fluorescence polarization, 1 h | inhibition, % at 20 µM | 330,000 compounds, 0.02% hits | AID 504414, 2011;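 active means highest replicate inhibition of at least 40%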;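 further: plate controls were DMSO neutral control wells for no effect and unlabeled competitor peptide control wells for full effect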
#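 Test system: purified CerCALP PDZ construct; Compound dosing: one concentration, 20 µM compound; Also added: TMR-labelled reporter peptide T*-PRC34 bound in PDZ groove; Read-out: inhibition from polarization loss; Controls: unlabelled peptide and DMSO controls; Signal: FP readout, S and P plane fluorescence; Incubation: 1 h at RT.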
# PvdQ inh: P. aeruginosa PvdQ acylase inhibitors, primary screen, biochemical, fluorescence, plate reader and imaging, single point; inhibition, % at 10 µM; 340,000 compounds, 0.063% hits; PvdQ acylase [Pseudomonas aeruginosa LESB58]; purified PvdQ acylase; in the data active means inhibition above about 30%, passing the limit was not always enough;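 further: 0% = vehicle neutral wells and 100% = reference inhibitor wells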
# miR122 inh: miR-122 Renilla sensor signal increase in Huh7, primary screen, miR-122 inhibitor project, cell-based, single point, plate reader; Huh7 miR-122 Renilla luciferase sensor, 48 h; neutral wells = 0, positive control = 100; activation (reporter increase), % at 12.5 µM; 340,000 compounds, 0.3% hits; AID 602342, 2012;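 active means mean replicate activation score at least 90 and every replicate individually at or above 90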;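 further: higher luciferase means less miR-122 activity so hits act as miR-122 inhibitors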
# miR-27b qPCR: miR-27b levels after miR-122 inhibitor treatment, dose response, selectivity assay for miR-122 inhibitor project, cell-based, Huh7, RT-qPCR, dry powder | relative miR-27b level (unnormalised ratio), ratio at 35 µM | 35 tested, under 10 active | Huh7 miR-27b levels, qRT-PCR, 48 h | shares compounds with miR122 inh;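 active means compounds lowering miR-27b whose fitted half-maximal dose is at most twice their top tested dose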
# The depositor's hits bear a star; . = not tested or not shown. The list is not random: actives were taken first. Their share in the collection is about 0.95%.
SMILES,CAL PDZ FP-1,CAL PDZ FP-2,PvdQ inh,miR122 inh,others
CC/C(CC(c1ccccc1)c1c(O)c2ccccc2oc1=O)=N\NC(N)=S (configuration not stated),65.4*,-0.8,-11.2,.,
Cc1oc2ccc(OC(=O)N(C)C)cc2c1C(=O)OC(C)C,-1.1,0.2,4.1,143.5*,
CCOC(=O)c1c(-c2ccc(OC)cc2)oc2ccc(OC(=O)N(C)C)cc12,-0.8,-1.7,-19.2,1.7,
CN(C)c1ccc(C=C2C(=O)NC(=S)NC2=O)cc1,185.4*,-0.4,-20.0,4.8,
c1ccc2c(CN3CCCCC3)c[nH]c2c1,.,-0.6,1.0,.,
O=C(CN1CCOCC1)Nc1ccc(Br)cc1C(=O)c1ccccc1,-5.0,-0.2,5.1,100.4*,miR-27b qPCR=0.943
COc1ccc(-c2nc3ccccc3n2OC(=O)N(C)C)cc1,1.8,.,-14.2,113.9*,
CC1=CC(=O)OC2CC3OC4C[C@@H](C)C5OC6CC7O[C@]8(C)C/C=C\C9OC%10CC%11OC(CC(C)C%12OCCO%12)CC(O)[C@]%11(C)OC%10CC9OC8C[C@]7(C)O[C@]6(C)CCC5OC4C[C@]3(C)OC12 (some centres not stated),-1.4,0.7,-16.6,-4.3,
CC(=NCCCO)c1c(O)[nH]c(=O)[nH]c1=O,.,.,.,-6.7,
Cc1nc2ccccc2n1C1CCN(Cc2nnnn2CCc2ccccc2)CC1,-6.9,.,-9.5,0.6,
C1CCC2S[C@H]3CCCCC3NC2C1 (some centres not stated),58.2*,-1.2,-7.1,5.7,
C/C(CC(c1ccccc1)c1c(O)c2ccccc2oc1=O)=N\Nc1ccc([N+](=O)[O-])cc1[N+](=O)[O-] (configuration not stated),2.9,-0.2,-2.4,13.8,
CCn1c(=O)cc(SCC(=O)N2CCC3(CC2)OCCO3)c2ccccc21,.,-1.3,3.8,.,
